{"data": "Measured values collected from several papers", "organism": "Salmonella enterica", "note": "Each line is one published result; the experiments were not run side by side. pIC50: −log10 of the molar value."}
{"SMILES": "CO/N=C(\\C(=O)N[C@@H]1C(=O)N2C(C(=O)O)=C(CSC(=O)c3ccco3)CS[C@H]12)c1csc(N)n1", "read-out": "microbial growth", "strain": "CHOLERAESUIS", "time": "20 h", "pH": "pH 7", "endpoint": "MIC", "result": "1 µg/mL"}
{"SMILES": "CO[C@H]1O[C@H](COC(c2ccccc2)(c2ccccc2)c2ccccc2)[C@@H](OC(=O)c2ccc(C(C)(C)C)cc2)[C@H](OC(=O)c2ccc(C(C)(C)C)cc2)[C@H]1OC(=O)c1ccc(C(C)(C)C)cc1", "read-out": "microbial killing", "method": "broth dilution", "strain": "TYPHI", "endpoint": "MBC", "result": "16 µg/mL"}
{"SMILES": "[H]/N=C(/N)N[C@H]1[C@H](O)[C@@H](O)[C@H](O[C@@H]2O[C@@H](C)[C@](O)(C=O)[C@H]2O[C@@H]2O[C@@H](CO)[C@H](O)[C@@H](O)[C@@H]2NC)[C@@H](N/C(N)=N\\[H])[C@@H]1O", "read-out": "microbial growth", "strain": "TYPHI", "endpoint": "pIC50", "result": 5.09}
{"SMILES": "COc1cc(Cc2cnc(N)nc2N)cc(OC)c1OC", "read-out": "microbial growth", "strain": "CHOLERAESUIS", "time": "20 h", "pH": "pH 5.5", "endpoint": "MIC", "result": "0.5 µg/mL"}
{"SMILES": "CO[C@H]1/C=C/O[C@@]2(C)Oc3c(C)c(O)c4c(O)c(c(/C=N/N5CCN(C)CC5)c(O)c4c3C2=O)NC(=O)/C(C)=C\\C=C\\[C@H](C)[C@H](O)[C@@H](C)[C@@H](O)[C@@H](C)[C@H](OC(C)=O)[C@@H]1C", "read-out": "microbial growth", "strain": "TYPHI", "endpoint": "pIC50", "result": 6.92}
{"SMILES": "CC1=NN(CNc2c(O)c(S(=O)(=O)O)cc3ccccc23)C(=O)C1=NNn1c(-c2ccccc2)nc2ccccc2c1=O", "read-out": "microbial growth", "method": "broth dilution", "strain": "PARATYPHI", "time": "24 h", "endpoint": "MIC", "result": "83.7 µM"}
{"SMILES": "CCCCCCCCCCCC(=O)OC[C@H]1O[C@@H](n2cc(C)c(=O)[nH]c2=O)C[C@@H]1O", "read-out": "microbial killing", "method": "broth dilution", "strain": "TYPHI", "endpoint": "MBC", "result": "8 µg/mL"}
{"SMILES": "CC1=NN(CNc2ccccc2)C(=O)C1=NNn1c(-c2ccccc2)nc2ccccc2c1=O", "read-out": "microbial growth", "method": "broth dilution", "strain": "PARATYPHI", "time": "24 h", "endpoint": "MIC", "result": "221 µM"}
{"SMILES": "CCn1cc(C(=O)O)c(=O)c2ccc(C)nc21", "read-out": "microbial growth", "strain": "CHOLERAESUIS", "time": "20 h", "pH": "pH 7.2", "endpoint": "MIC", "result": "4 µg/mL"}
{"SMILES": "O=C1NN=C(N=Cc2ccccc2O)C1=NNn1c(-c2ccccc2)nc2ccccc2c1=O", "read-out": "microbial growth", "method": "broth dilution", "strain": "PARATYPHI", "time": "24 h", "endpoint": "MIC", "result": "55.4 µM"}
{"SMILES": "CCCCCCCCCCCC(=O)OC[C@H]1O[C@@H](n2cc(C)c(=O)[nH]c2=O)C[C@@H]1OC(=O)c1ccc(C(C)(C)C)cc1", "read-out": "microbial killing", "method": "broth dilution", "strain": "TYPHI", "endpoint": "MBC", "result": "16 µg/mL"}
